Source: ChEMBL document CHEMBL1123090, “Inhibition of liver alcohol dehydrogenase and ethanol metabolism by 3-substituted thiolane 1-oxides” (J Med Chem, 1985)

How the values were obtained:
[1] = In vitro inhibitory constant against rat liver alcohol dehydrogenase was determined
How it was run: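 Enzymes partially purified from liver (DEAE-cellulose, then AMP-agarose affinity), all steps 0–5 °C. Ethanol varied 0.4–2 mM, 0.5 mM NAD+, 83 mM potassium phosphate pH 7.3 with 40 mM KCl, 37 °C. At least three inhibitor levels; 32 initial velocities by A340. Kii from uncompetitive fit; one or two experiments.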

[2] = Compound dose that causes 50% toxicity in mice was determined; format: organism-based; settings: mouse, in vivo
How it was run: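 Fed male Swiss-Webster mice (16–20 g) given ip injections of sulfoxide solutions at 0.1–10 M (the concentration of the injected solution), at 0.1 mL/10 g body weight.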

Rattus norvegicus = species: Rattus norvegicus; test: The Kii was determined with varied concentrations of inhibitor and ethanol by determining blood alcohol concentration in rats; format: functional
How it was run: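 Fed male Sprague-Dawley rats (175–280 g) given inhibitor ip at 0–1.0 mmol/kg in saline, then 10 min later ethanol 19.6 mmol/kg ip. Tail blood ethanol measured over time by GC with tert-butyl alcohol internal standard. Initial elimination rate taken from tangent after 60-min absorption phase; Kii by nonlinear fit.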

[3] = system: Alcohol dehydrogenase (Macaca mulatta); test: In vitro inhibitory constant against monkey liver alcohol dehydrogenase was determined; settings: Cercopithecidae
[4] = molecular target: Alcohol dehydrogenase (Equus caballus) (UniProt P00327+P00328); test: In vitro inhibitory constant against horse liver alcohol dehydrogenase was determined

## [O-][S+]1CCCC1 [TETRAMETHYLENE SULFOXIDE]
[1]
  Kii: 130 µM
[2]
  LD50: 45000 µmol/kg
Rattus norvegicus
  Kii: 340 µmol/kg
[3]
  Kii: 1600 µM

## CCCCCCC1CC[S+]([O-])C1 (centres undefined)
[1]
  Kii: 0.13 µM
[2]
  LD50: 770 µmol/kg
Rattus norvegicus
  Kii: 65 µmol/kg
[4]
  Kii: 0.19 µM
[3]
  Kii: 0.35 µM

## CC1CC[S+]([O-])C1 (centres undefined)
[1]
  Kii: 19 µM
[2]
  LD50: 1300 µmol/kg
Rattus norvegicus
  Kii: 64 µmol/kg
[4]
  Kii: 7.5 µM
[3]
  Kii: 460 µM

## CCCCC1CC[S+]([O-])C1 (centres undefined)
[1]
  Kii: 1.1 µM
[2]
  LD50: 1400 µmol/kg
Rattus norvegicus
  Kii: 11 µmol/kg
[4]
  Kii: 0.63 µM
[3]
  Kii: 2.3 µM

## [O-][S+]1CCC(c2ccccc2)C1 (centres undefined)
[1]
  Kii: 1.1 µM
[2]
  LD50: 4000 µmol/kg
Rattus norvegicus
  Kii: 87 µmol/kg
[4]
  Kii: 0.36 µM
[3]
  Kii: 1.5 µM
